Experimental data: the EternaBench riboswitch data

System: MS2 coat protein
Assay: apparent Kd, MS2 coat protein; higher = weaker binding; RNA-MaP array; theophylline 2 mM where present
Method in brief: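 The titrant was SNAP-549-labelled MS2 coat protein, run from 0.7 or 1.5 nM in doubling steps to 3 µM. It was applied to designs transcribed by stalled E. coli RNA polymerase on Illumina sequencing-chip clusters, without ligand first and then with constant ligand, in 100 mM Tris-HCl pH 7.5, 80 mM KCl, 4 mM MgCl2, BSA, DTT, yeast tRNA and Tween-20. The apparent Kd is the median of filtered per-cluster binding-curve fits, with green signal normalised to red-channel RNA signal and control-cluster median Fmax.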

[1] = designed as: OFF switch for theophylline, no ligand
[2] = ligand present: theophylline, designed as: OFF switch for theophylline
[3] = designed as: ON switch for theophylline, no ligand
[4] = ligand present: theophylline, designed as: ON switch for theophylline

| Sequence | apparent Kd [1] [nM] | apparent Kd [2] [nM] | apparent Kd [3] [nM] | apparent Kd [4] [nM] |
| --- | --- | --- | --- | --- |
| CAAGAAGUAACUGAUACCAGUGUACUGACAUGAGGAUCACCCAUGUUGGGUUUUGUUGUACACCCUUGGCAGCAGAAUCUUCUUG | 66.8 | 90.5 | – | – |
| AGCGACAUGCGUGAUACCAGCUACAUGAGGAUCACCCAUGUAAGUAGGAAACUACUGUGUAGCCCUUGGCAGCAUAGUGCAUGUC | 13.5 | 41.5 | – | – |
| ACAUGAGGAUCACCCAUGUGGCGACUUGAUACCAGACCCGCACUAGUCCCUUGGCAGCAACUACGUGUGGGACACCCAUGUUAAG | 16.9 | 22 | – | – |
| UAAUAUCACAUAUUAUGGGUGUAAUGUGAUACCAGCUAGGAAACUAGCCCUUGGCAGCACAUGAGGAUCACCCAUGUAAGCUGUA | 77.9 | 49.7 | – | – |
| GCUGUAAGUGCAGAUACCAGCAGGUGAUAUUUCAUAUGACAUGAGGAUCACCCAUGUAACUGCCCUUGGCAGCUGCACUUACAGC | – | – | 373 | 40.9 |
| UCAUUUGAGUGAGAUGUAAGGUAUCAUGAUACCAGUAGAUAAUUAUACCCUUGGCAGCAUGACAUGAGGAUCACCCAUGUACAUG | 11.1 | 10.3 | – | – |
| AUCGUACCUGAUGAUACCAGCAUGUGAUCAUAACAUGAGGAUCACCCAUGUAAUCAGUGAUGCCCUUGGCAGCAUAGUCGAUACA | – | – | 153 | 55.9 |
| CAUACUUUAGUAUGACAUGUGGGCAGUGAUACCAGAUACGAAAGUAUCCCUUGGCAGCACAACAUGAGGAUCACCCAUGUAAUUA | – | – | 29.6 | 59.2 |
| UGUCUAGUAAUCGAUACCAGCUACAUGAGGAUCACCCAUGUAGUUCGAACGGCCGCAUGUAGCCCUUGGCAGCGAAUAGUUACAU | 18.9 | 52.7 | – | – |
| AGAUUACAUGUUAUAAUACGGUAUACUGAUACCAGUGUUUCUAUUCACCCUUGGCAGCAGCAACAUGAGGAUCACCCAUGUAUUA | – | – | 17.1 | 16 |
| AAACUAACGAGAGGAAACCUCGAGGGUGAUACCAGCACAUAAGGGUGCCCUUGGCAGCACCGACGUACAUGAGGAUCACCCAUGU | – | – | 162 | 65 |
| UUUUAAAGCAUGGCGUAUCGGAAAACCGAUACCAGUACAGAAAUGUACCCUUGGCAGCGGCAUUUUACAUGAGGAUCACCCAUGU | 14 | 40.3 | – | – |
| UGUAACAUGAGGAUCACCCAUGUAAGUGAUACCAGAUAAGUAGUAGUCCCUUGGCAGCAUAUUGGGAAAGUGUAUAGUCUAUACG | – | – | 52.8 | 65.1 |
| AGACAUGAGGAUCACCCAUGUAGUAUGGAUACCAGAUCCAGAUUUAUCCCUUGGCAGCUGUGGUACAGUGAUGGAUUGCUCCUAG | 31 | 40.8 | – | – |
| UGUAACAUGAGGAUCACCCAUGUAAGUGAUACCAGAUAAGUAGUAGUCCCUUGGCAGCAUAUUGGGAAAGUGUAUAGUCUAUAUU | – | – | 57.2 | 55.6 |
| CAGGUGCAGUCAGAUACCAGAUCUGCACAUGAGGAUCACCCAUGUGUAAUGAGUUCAAAGAUCCCUUGGCAGCUGUGUGAUCCGA | – | – | 165 | 193 |
| UCGUGUGUUUCGGAUACCAGUGAAAUCGAUACAUGAGGAUCACCCAUGUGAGAGGAUGUACACCCUUGGCAGCUGUCUGUAGCGG | – | – | 48.9 | 37.4 |
| ACCCUAGCGAUCGCUCGCUAGGGUGCGGAUACCAGCGAGGUCCAUCGCCCUUGGCAGCCGAACAUGAGGAUCACCCAUGUCGGUA | – | – | 10.7 | 14.3 |
| UCGGCAGUGAACGAUACCAGCGUCACGUGGCCGGUGGUCACAUGAGGAUCACCCAUGUAACGCCCUUGGCAGCGUGCGCGUACCG | 23.9 | 129 | – | – |
| CUGCUACAUGAGGAUCACCCAUGUGGAGAUACCAGCCUGAACGAUGGCCCUUGGCAGCUCUUAGCUGGUGAUCAUAUAUUUCAGA | 30.5 | 146 | – | – |
| UUGGUAGGACAGCUCAUAUAAGCAUGUGAUACCAGCUAGAAAACUAGCCCUUGGCAGCACUUUACAUGAGGAUCACCCAUGUCCC | 165 | 460 | – | – |
| ACGUCUCGAAAACUCGUAGUAACAAUAGAUACCAGUAGCGAGAGUUACCCUUGGCAGCUACAUGAGGAUCACCCAUGUACGAGGA | 17.4 | 17.2 | – | – |
| AUGUCGUUGAAUAUAGCGGCUUGGAGUGAUACCAGAAUGAUCUAAUUCCCUUGGCAGCAUUACAUGAGGAUCACCCAUGUUCCAG | – | – | 51.1 | 39.7 |
| UUUGAUAGGACAGAUACCAGCGUGUUAUAAAACAUGAGGAUCACCCAUGUAGUGAUCAAGCGCCCUUGGCAGCUGGUUUGUUAGG | – | – | 188 | 323 |
| AACUGGACCCGUGAUACCAGAGACAUGAGGAUCACCCAUGUACAUGAGGAUCACCCAUGUCUCCCUUGGCAGCACCGCAGGGAGC | 97.5 | 393 | – | – |
